According to ChEMBL document CHEMBL2384994, “Discovery and evaluation of piperid-4-one-containing mono-carbonyl analogs of curcumin as anti-inflammatory agents” (Bioorg Med Chem, 2013):
The source made the active and inactive calls. The rule behind the calls is not given here.

Columns and labels:
RAW264.7 [1] = assay: Antiinflammatory activity in mouse RAW264.7 cells assessed as inhibition of LPS-induced IL6 release at 10 uM incubated for 2 hrs prior to LPS-challenge measured after 22 hrs by ELISA relative to LPS-treated control; type: functional
How it was run: (§1)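 Pretreated with compound or DMSO vehicle for 2 h (screen at 10 µM; dose series 1, 5, 10 µM), then LPS 0.5 µg/mL for 22 h. Medium IL-6 measured by ELISA, normalized to cellular total protein, expressed as % of LPS control. Mean ± SE of 3–6 independent experiments.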

MPM [2] = assay: Inhibition of NFkappaB activation in ICR mouse MPM cells assessed as inhibition of LPS-induced IkappaB degradation at 10 uM incubated for 2 hrs prior to LPS-challenge measured after 1 hr by Western blot analysis; type: cell-based
How it was run: (§2)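 Primary peritoneal macrophages from ICR mice plated at 1.2 × 10⁶/plate overnight. Pretreated with DMSO or compound for 2 h, then LPS 10 ng/mL for 1 h. Cells lysed; 40–60 µg lysate run on 10% SDS-PAGE and blotted to nitrocellulose. Blocked in TBS pH 7.6 with 0.05% Tween 20 and 5% milk. Probed for IκB, p-JNK, p-ERK, p-p38 against GAPDH or the total protein. Detection by HRP secondary and ECL. Optical density given as % of control.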

RAW264.7 [3] = assay: Cytotoxicity against mouse RAW264.7 cells; type: cell-based
RAW264.7 [4] = assay: Antiinflammatory activity in mouse RAW264.7 cells assessed as inhibition of LPS-induced IL6 release incubated for 2 hrs prior to LPS-challenge measured after 22 hrs by ELISA; type: functional, cell-based; how it was run: as §1
Mus musculus [5] = assay: Toxicity in C57BL/6 mouse assessed as decrease in body weight at 20 mg/kg, ip after 3 days; type: organism-based; set-up: dose 20 mg/kg, route intraperitoneal; details: in vivo, 72 h
How it was run: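 Male C57BL/6 mice (18–22 g) given compound ip at 20 mg/kg, prepared at 2 mg/mL in water with macrogol 15 hydroxystearate (5–10%) ± MCT (0.5–2%). Vehicle was 10% solubilizer with 2% MCT. LPS 20 mg/kg iv given 15 min later. Body weight and survival recorded every 24 h for 7 days; n = 10 per group.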

Mus musculus [6] = assay: Antiinflammatory activity in C57BL/6 mouse assessed as protection against LPS-induced septic death by measuring survival at 15 mg/kg, ip administered 15 mins prior to LPS challenge measured after 7 days relative to vehicle-treated control; type: functional; details: route intraperitoneal
How it was run: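 Male C57BL/6 mice (18–22 g), n = 10 per group, given compound ip 15 min before LPS (20 mg/kg, iv). Compound at 2 mg/mL in water with macrogol 15 hydroxystearate (5–10% final) ± medium-chain triglycerides (0.5–2% final), dissolved at 37 °C. Vehicle was 10% solubilizer plus 2% MCT. Survival and body weight recorded every 24 h for 7 days.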

MPM [7] = assay: Inhibition of LPS-induced ERK phosphorylation in ICR mouse MPM cells incubated for 2 hrs prior to LPS-challenge measured after 1 hr by Western blot analysis; type: cell-based; how it was run: as §2
MPM [8] = assay: Inhibition of LPS-induced ERK phosphorylation in ICR mouse MPM cells at 10 uM incubated for 2 hrs prior to LPS-challenge measured after 1 hr by Western blot analysis; type: cell-based; how it was run: as §2
MPM [9] = assay: Inhibition of NFkappaB activation in ICR mouse MPM cells assessed as inhibition of LPS-induced IkappaB degradation incubated for 2 hrs prior to LPS-challenge measured after 1 hr by Western blot analysis; type: cell-based; how it was run: as §2
[10] = molecular target: MAP kinase p38 (Mus musculus) (UniProt P47811+O08911+Q9WUI1+Q9Z1B7); assay: Inhibition of LPS-induced p38 phosphorylation in ICR mouse MPM cells at 10 uM incubated for 2 hrs prior to LPS-challenge measured after 1 hr by Western blot analysis; type: cell-based; how it was run: as §2
MPM [11] = assay: Inhibition of LPS-induced JNK phosphorylation in ICR mouse MPM cells at 10 uM incubated for 2 hrs prior to LPS-challenge measured after 1 hr by Western blot analysis; type: cell-based; how it was run: as §2
MPM [12] = assay: Inhibition of LPS-induced JNK phosphorylation in ICR mouse MPM cells incubated for 2 hrs prior to LPS-challenge measured after 1 hr by Western blot analysis; type: cell-based; how it was run: as §2

Q: How did the inhibition (RAW264.7 [1]) turn out when O=C(/C=C/c1ccc(O)c(O)c1)/C=C/c1ccc(O)c(O)c1 was run?
A: Its inhibition is “Active”.

Q: Which inhibition (RAW264.7 [1]) does the source give for O=C1/C(=C/c2ccc(O)c(O)c2)CC/C1=C\c1ccc(O)c(O)c1 here?
A: Its inhibition is “Active”.

Q: CN1C/C(=C\c2ccccc2F)C(=O)/C(=C/c2ccccc2F)C1 was tested. Which inhibition (RAW264.7 [1]) did it give?
A: Its inhibition is “Active”.

Q: For COc1cc(/C=C2\CNC/C(=C\c3cc(OC)c(OC)c(OC)c3)C2=O)cc(OC)c1OC, which inhibition (MPM [2]) is on record?
A: Its inhibition is “Active”.

Q: What about the Activity (RAW264.7 [3]) of the same compound?
A: Its Activity is “Non-toxic”.

Q: What about the IC50 (RAW264.7 [4]) of the same compound?
A: Its IC50 is < 1000 nM.

Q: And the inhibition (RAW264.7 [4])?
A: The inhibition was “Dose-dependent effect”.

Q: And the inhibition at 10 µM (RAW264.7 [1])?
A: Its inhibition at 10 µM is 96%.

Q: What about the Activity (Mus musculus [5]) of the same compound?
A: Its Activity is “Toxic”.

Q: What about the Activity (Mus musculus [6]) of the same compound?
A: Its Activity is 80%.

Q: What about the inhibition (MPM [7]) of the same compound?
A: The inhibition was “Dose-dependent effect”.

Q: What about the inhibition (MPM [8]) of the same compound?
A: Its inhibition is “Active”.

Q: What about the inhibition (MPM [9]) of the same compound?
A: Its inhibition is “Dose-dependent effect”.

Q: For CN1C/C(=C\c2ccc(F)cc2)C(=O)/C(=C/c2ccc(F)cc2)C1, which inhibition (RAW264.7 [1]) is on record?
A: The inhibition was “Active”.

Q: What does the source list for CCCN1C/C(=C\c2ccc(OC)c(OC)c2)C(=O)/C(=C/c2ccc(OC)c(OC)c2)C1?
A: inhibition (MPM [2]): inactive; Activity (RAW264.7 [3]): Non-toxic; IC50 (RAW264.7 [4]): 2040 nM; inhibition (RAW264.7 [4]): Dose-dependent effect; inhibition at 10 µM (RAW264.7 [1]): 90%; inhibition [10]: inactive; inhibition (MPM [11]): inactive; inhibition (MPM [8]): inactive

Q: For CCN1C/C(=C\c2ccccc2Br)C(=O)/C(=C/c2ccccc2Br)C1, which inhibition (RAW264.7 [1]) is on record?
A: Its inhibition is “Active”.

Q: For O=C1/C(=C/c2ccc(O)cc2)CNC/C1=C\c1ccc(O)cc1, which inhibition [10] is on record?
A: The inhibition was “inactive”.

Q: How did the inhibition (MPM [2]) turn out when COc1ccc(/C=C2\CNC/C(=C\c3ccc(OC)c(OC)c3)C2=O)cc1OC was run?
A: The inhibition was “Active”.

Q: And the Activity (RAW264.7 [3])?
A: Its Activity is “Non-toxic”.

Q: And the IC50 (RAW264.7 [4])?
A: The IC50 was 2680 nM.

Q: And the inhibition (RAW264.7 [4])?
A: Its inhibition is “Dose-dependent effect”.

Q: What about the inhibition at 10 µM (RAW264.7 [1]) of the same compound?
A: The inhibition at 10 µM was 98%.

Q: And the Activity (Mus musculus [5])?
A: The Activity was “Toxic”.

Q: What about the Activity (Mus musculus [6]) of the same compound?
A: The Activity was 60%.

Q: What about the inhibition (MPM [7]) of the same compound?
A: The inhibition was “Dose-dependent effect”.

Q: What about the inhibition (MPM [12]) of the same compound?
A: Its inhibition is “Dose-dependent effect”.

Q: And the inhibition (MPM [11])?
A: The inhibition was “Active”.

Q: What about the inhibition (MPM [8]) of the same compound?
A: The inhibition was “Active”.

Q: What about the inhibition (MPM [9]) of the same compound?
A: Its inhibition is “Dose-dependent effect”.

Q: Which inhibition at 10 µM (RAW264.7 [1]) does the source give for COc1ccc(/C=C2\CN(C)C/C(=C\c3ccc(OC)c(OC)c3)C2=O)cc1OC here?
A: Its inhibition at 10 µM is 90%.

Q: CCCN1C/C(=C\c2ccccc2Cl)C(=O)/C(=C/c2ccccc2Cl)C1 was tested. Which inhibition (RAW264.7 [1]) did it give?
A: Its inhibition is “Active”.

Q: Which inhibition (RAW264.7 [1]) does the source give for O=C1/C(=C/c2ccc(O)c(O)c2)CCC/C1=C\c1ccc(O)c(O)c1 here?
A: Its inhibition is “Active”.

Q: Which inhibition (RAW264.7 [1]) does the source give for O=C1/C(=C/c2ccccc2F)CNC/C1=C\c1ccccc1F here?
A: The inhibition was “Active”.

Q: What does the source list for O=C1/C(=C/c2cccc(O)c2)CNC/C1=C\c1cccc(O)c1?
A: Activity (RAW264.7 [3]): Non-toxic; IC50 (RAW264.7 [4]): 4190 nM; inhibition (RAW264.7 [4]): Dose-dependent effect

Q: COc1cc(/C=C/C(=O)CC(=O)/C=C/c2ccc(O)c(OC)c2)ccc1O was tested. Which inhibition (MPM [11]) did it give?
A: The inhibition was “Active”.
